In PMC3268775 (Journal of the American Chemical Society, 2012):
Residue numbers refer to the chain shown, from its start. Numbered stars: 1 amine (or outer) side, 2 acyl side, 3 side chain; on linkers, the order of the positions; unused ones are H or OH. Square brackets hold non-standard residues; d marks the D form. Peptide text beside a SMILES is read from it. * marks the point of attachment. Isonicotinoyl(2-(4-Me-2-Py)) = Cc1ccnc(-c2cc(C(=O)*)ccn2)c1; X1 = O=C([C@H](Cc1c(F)cc(O)c(F)c1F)N[*:1])[*:2]

How the values were obtained:
Y731F-α2 = target: T1, Y731F-α2 (Escherichia coli, UniProt P00452, Y731F); assay: Flash-quench transient absorption: •F3Y radical in presence of Y731F-α2; type: biochemical
T1 sequence (P00452 1-761 Y731F): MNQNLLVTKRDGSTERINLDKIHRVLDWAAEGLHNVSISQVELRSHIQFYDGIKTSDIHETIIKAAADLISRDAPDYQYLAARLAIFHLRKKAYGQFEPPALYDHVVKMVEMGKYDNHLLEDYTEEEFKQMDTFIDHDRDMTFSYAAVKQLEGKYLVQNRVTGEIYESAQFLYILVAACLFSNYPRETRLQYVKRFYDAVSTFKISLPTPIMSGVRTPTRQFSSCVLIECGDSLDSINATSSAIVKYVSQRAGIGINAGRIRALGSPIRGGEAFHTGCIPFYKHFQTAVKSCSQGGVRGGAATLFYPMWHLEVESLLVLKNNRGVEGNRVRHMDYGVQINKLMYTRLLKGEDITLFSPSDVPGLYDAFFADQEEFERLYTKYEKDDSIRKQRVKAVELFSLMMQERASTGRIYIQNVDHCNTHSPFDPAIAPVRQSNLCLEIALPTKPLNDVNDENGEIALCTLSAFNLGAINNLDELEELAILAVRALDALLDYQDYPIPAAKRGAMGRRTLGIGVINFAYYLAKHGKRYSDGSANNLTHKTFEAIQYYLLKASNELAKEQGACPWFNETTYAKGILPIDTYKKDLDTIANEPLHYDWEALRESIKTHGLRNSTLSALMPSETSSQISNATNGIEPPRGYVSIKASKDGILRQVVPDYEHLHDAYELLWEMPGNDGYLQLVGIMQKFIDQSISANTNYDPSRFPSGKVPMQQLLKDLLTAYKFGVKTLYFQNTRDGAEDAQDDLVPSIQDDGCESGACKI

[1] = [Re^I]* emission lifetime of peptide in solution; type: physicochemical
Procedure, shortened: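 Time-resolved [Re] emission, monitored at 610 nm. Samples held 10 μM Re-labelled test peptide, 200 μM Ru(NH3)6Cl3, 1 mM CDP and 3 mM ATP in 50 mM sodium borate, pH 8.3, 15 mM MgSO4, 5% glycerol. For the bound state, 20 μM His6-tagged E. coli α2 mutant was added. Samples were equilibrated 3 min at 23 °C and measured while flowing. Lifetimes came from weighted least-squares fits of averaged traces.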

Y730F-α2 = target: T2, Y730F-α2 (Escherichia coli, UniProt P00452, Y730F); assay: Flash-quench transient absorption: •F3Y radical in presence of Y730F-α2; type: biochemical; details: for radical lifetime change / radical injection (in words): Y730F-α2; for •F3Y lifetime: monoexponential, 50 μM peptide
T2 sequence (P00452 1-761 Y730F): T1 sequence (P00452 1-761 Y731F) with Y730F, F731Y
Procedure, shortened: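 Laser flash-quench transient absorption at 23 °C in 50 mM sodium borate, pH 8.3, 15 mM MgSO4, 5% v/v glycerol. Final mix: 50 μM Re-labelled test peptide, 100 μM α2 mutant, 1 mM Ru(NH3)6Cl3, 1 mM CDP, 3 mM ATP, flowing through the cuvette. α2 was N-terminally His6-tagged E. coli protein, IPTG-induced in BL21(DE3) and Ni-NTA purified. Excitation was a 7 ns 355 nm pulse. Decays averaged 3–6 traces and were fitted by weighted least squares from 1 μs.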

[2] = Transient absorption of the charge-separated state, free peptide; type: physicochemical; details: 50 μM peptide, 50 mM sodium borate pH 8.3, λexc 355 nm
Procedure, shortened: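 Transient absorption decays were read at 380, 480 (Re excited state), 525 (bpy anion) and 425 nm (F3Y radical). ΔOD came from PMT voltage against the pre-flash baseline. Short decays were fitted from the maximum-amplitude point, averaging 3–6 traces.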

SMILES: CC[C@H](C)[C@H](NC(=O)[C@H](CCC(N)=O)NC(=O)CNC(=O)[C@@H](NC(=O)[C@H](CC(C)C)NC(=O)[C@H](Cc1c(F)cc(O)c(F)c1F)NC(=O)c1ccnc(-c2cc(C)ccn2)c1)C(C)C)C(=O)N[C@@H](CC(=O)O)C(=O)N[C@@H](CO)C(=O)N[C@@H](CCC(=O)O)C(=O)N[C@H](C(=O)N[C@@H](CC(=O)O)C(=O)N[C@H](C(=O)N[C@@H](CC(=O)O)C(=O)N[C@@H](CC(=O)O)C(=O)N[C@@H](CC(C)C)C(=O)N[C@@H](CO)C(=O)N[C@@H](CC(N)=O)C(=O)N[C@@H](Cc1ccccc1)C(=O)N[C@@H](CCC(N)=O)C(=O)N[C@@H](CC(C)C)C(=O)O)[C@@H](C)O)C(C)C [[Re]–F3Y–βC19] ({Isonicotinoyl(2-(4-Me-2-Py))}-[X1]LVGQIDSEVDTDDLSNFQL-OH; N-terminus and C-terminus assumed)
- radical lifetime change / radical injection (in words) (Y731F-α2; Y731F-α2): cannot competently inject the radical into α2
- •F3Y lifetime τ410 (Y731F-α2; Y731F-α2, 410 nm, monoexponential, 50 μM peptide, 100 μM α2, pH 8.3): 14.2 ± 0.2 μs
- •F3Y lifetime τ425 (Y731F-α2; Y731F-α2, 425 nm, monoexponential, 50 μM peptide, 100 μM α2, pH 8.3): 16.5 ± 0.4 μs
- portion of peptide N-terminus in the "on" conformer (Y731F-α2; Y731F-α2, from amplitude of the •F3Y lifetime): 20–30%
- radical lifetime change / radical injection (in words) (Y731F-α2; Y731F-α2, listed as [Re]–•F3Y–βC19): no significant change in radical lifetime
- [Re^I]* emission decay, contribution of short component ([1]; pH 8.3, 22 ns component): 81%
- [Re^I]* emission decay, contribution of long component ([1]; pH 8.3, 58 ns component): 19%
- [Re^I]* emission lifetime, long component ([1]; pH 8.3, biphasic, [Re^I]* unchanged by proximal F3Y): 58 ns
- [Re^I]* emission lifetime, short component ([1]; pH 8.3, biphasic, quenching by deprotonated F3Y−): 22 ns
- radical lifetime change / radical injection (in words) (Y730F-α2): radical injection into the surface of the protein is blocked
- •F3Y lifetime (Y730F-α2; Y730F-α2, 395 nm, 100 μM α2, pH 8.3): 14.4 ± 0.2 μs
- •F3Y lifetime (Y730F-α2; Y730F-α2, 410 nm, 100 μM α2, pH 8.3): 13.7 ± 0.2 μs
- •F3Y lifetime (Y730F-α2; Y730F-α2, 425 nm, 100 μM α2, 1 mM Ru(NH3)6Cl3, 1 mM CDP, 3 mM ATP, borate pH 8.3): 14.0 ± 0.2 μs
- radical lifetime change / radical injection (in words) (Y730F-α2; listed as [Re]–•F3Y–βC19): no significant change in radical lifetime
- decay time constant of transient signal, [Re^I]* ([2]; λdet 380 nm, 1 mM CDP, 3 mM ATP, 15 mM MgSO4, 5% glycerol): 60 ± 2 ns
- decay time constant of transient signal, [Re^I]* ([2]; λdet 480 nm): 61 ± 2 ns
